Assay results from different studies.
Each line is one published result; the experiments were not run side by side.
Target: Tyrosine-protein kinase SYK (SYK, Homo sapiens, UniProt P43405)

O=C(c1ccc(Nc2ncc(Cl)c(-c3ccc(Cl)s3)n2)cc1)N1CCC(N2CCCC2)CC1  remaining binding (binding; competition with immobilised ligand; 1 µM): 43%
CCN1CCN(Cc2ccc(C(=O)Nc3ccc(C)c(Oc4ccc5c(c4)CC(=O)N5)c3)cc2C(F)(F)F)CC1  remaining binding (binding; competition with immobilised ligand; 1 µM): 100%
O=C(NCCCN1CCOCC1)c1ccc(Nc2nccc(-c3cc4ccccc4s3)n2)cc1  remaining binding (binding; competition with immobilised ligand; 1 µM): 17%
CC1CCCN1c1nccc(-c2cnn3ncccc23)n1 (centres unmarked)  remaining binding (binding; 1 µM): 100%
COc1ccc2c(c1)O[C@H](c1ccc(OC)c(OC)c1)C[C@@H]2NC(=O)C1(c2ccc3c(c2)OC(F)(F)O3)CC1  remaining binding (cell-free assay; competition with immobilised ligand; 1 µM): 100%
N[C@H]1CCN(c2nccc(-c3cnn4ncccc34)n2)C1  remaining binding (binding; 1 µM): 81%
O=C(NCCCN1CCOCC1)c1ccc(Nc2ncc(Cl)c(-c3ccc(Cl)s3)n2)cc1  remaining binding (binding; competition with immobilised ligand; 1 µM): 34%
CN(C)c1nccc(-c2cnn3ncccc23)n1  remaining binding (binding; 1 µM): 100%
c1cncc(-c2cccc(Nc3nccc(NC4CCCCC4)n3)c2)c1  remaining binding (binding; competition with immobilised ligand; 10 µM): 16%
COc1cnc(Nc2cccc(S(N)(=O)=O)c2)nc1N1CCN(c2ccccc2)CC1  remaining binding (binding; competition with immobilised ligand; 1 µM): 86%
Cc1cc(NC(=O)c2cccc(S(F)(F)(F)(F)F)c2)cc(-n2ccn3nc(-c4cccnc4)cc23)c1  remaining binding (cell-free assay; competition with immobilised ligand; 1 µM): 95.5%
C[C@H]1CCN(c2nccc(-c3cnn4ncccc34)n2)C1  remaining binding (binding; 1 µM): 82%
CSc1cccnc1N1CCN(Cc2nc3ccccc3[nH]2)CC1  remaining binding (cell-free assay; competition with immobilised ligand; 1 µM): 100%
FC(F)(F)Oc1cccc(-c2cnc3ccc(-c4ccncc4)nn23)c1  remaining binding (binding; competition with immobilised ligand; 5 µM): 64%
O=C(Nc1cccnn1)N1CCC(=Cc2cccc(Oc3ccc(C(F)(F)F)cn3)c2)CC1  remaining binding (cell-free assay; competition with immobilised ligand; 1 µM): 100%
CN(C)c1ncc(F)c(-c2cnn3ncccc23)n1  remaining binding (binding; 1 µM): 76%
CN(C)c1ncnc(-c2ccc3nc(Nc4cc(CN5CCN(C(=O)CC(F)(F)F)CC5)ccn4)[nH]c3c2)c1Cl  remaining binding (cell-free assay; competition with immobilised ligand; 1 µM): 96%
CN(C)c1nccc(-c2cnc3ncccn23)n1  remaining binding (binding; 1 µM): 78%
Cc1cc(-n2nc(Cc3cc(F)cc(C(F)(F)F)c3)nc2C)ccc1C(N)=O  remaining binding (cell-free assay; competition with immobilised ligand; 1 µM): 87%
O=C(NCC1CCOCC1)c1n[nH]cc1NC(=O)c1c(F)cccc1F  remaining binding (binding; competition with immobilised ligand; 1 µM): 100%
